Assay outcomes as filed in PubChem BioAssay.
FN deposit inh – fibronectin deposition inhibition; AH1F fibroblasts, Alexa488-fibronectin deposition fluorescence, overnight; inhibition, % at 12.6 µM; 0.086% of 350,000 active; AID 743247;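 active = mean inhibition across replicates of 30% or more, regardless of how many single replicates reach that level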;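 also: positive control wells lacked labelled fibronectin entirely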
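Material: AH1F fibroblast monolayer depositing Alexa488-labelled fibronectin into matrix / Amount: 10000 AH1F cells per well / Signal: fluorescence 485/525 nm / Medium: DMEM, 2% serum / Compound: single dose, pinned / Incubation: 1 h cell adhesion before compound, then overnight fibronectin incubation / Reagent: Alexa488-FN, 24 nM final / Read-out: inhibition of fibronectin deposition signal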
C2C12 statin – protects C2C12 myotubes from simvastatin toxicity; ATP luminescence, 48 h; scaled: DMSO 0, geranylgeraniol control 100; rescue of ATP level, % at 7.49 µM; 0.78% of 330,000 active; AID 602340;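 active = mean ATP rescue above about 67%, or every replicate alone reaching that limit, limit read from the data, passing the limit was not always enough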;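 also: myotubes were challenged with 10 µM simvastatin during compound exposure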
E-selectin induc – induces E-selectin expression in human endothelial cells. P16581. HUVEC E-selectin immunofluorescence imaging; normalized: neutral wells 0, TNF-alpha wells 100. activation, % at 7.58 µM. 0.37% of 260,000 active. AID 686992;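 active = mean E-selectin-positive cell signal at least 10% of the positive control, reached in at least 60% of replicates, without over 20% cell loss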
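assay system = HUVEC, human umbilical vein endothelial cells | input = 3,000 HUVEC seeded per well | medium = EGM-2 growth medium on 0.1% gelatin-coated wells | dosing = one compound dose added by pin transfer | signal = immunofluorescence imaging | read-out basis = % PE-positive cells | control set = TNF-alpha, DMSO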
SIRT5 block – sirtuin-5 (human) deacylase inhibition. Q9NXA8. Purified SirT5, succinyl-peptide AMC, trypsin-coupled fluorescence. inhibition, % at 15 µM. 1.1% of 330,000 active. AID 652115; in the data active = inhibition above about 15%
Target sequence (Q9NXA8 whole entry, looked up): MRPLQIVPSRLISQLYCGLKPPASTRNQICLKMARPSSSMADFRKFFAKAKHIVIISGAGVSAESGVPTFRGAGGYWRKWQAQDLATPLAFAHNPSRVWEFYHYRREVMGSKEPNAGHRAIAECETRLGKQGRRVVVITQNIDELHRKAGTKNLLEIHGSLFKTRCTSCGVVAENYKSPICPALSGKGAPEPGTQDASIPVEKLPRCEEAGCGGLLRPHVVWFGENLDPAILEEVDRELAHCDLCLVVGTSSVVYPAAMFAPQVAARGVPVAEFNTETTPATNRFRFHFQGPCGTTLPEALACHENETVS
FGF22 binding – shifts melting point of recombinant human FGF22; activity (Tm shift, normalised), % at 9.99 µM; recombinant FGF22 thermal shift, SYPRO orange fluorescence; percent of sucrose octasulfate shift, DMSO zero; Q9HCT0; 1.5% of 340,000 active;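 active = mean Tm shift, scaled 0 neutral to 100 positive control, at about 1.3% or above, every replicate too, limit read from the data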
Ecoli rRNA inh – inhibitors of bacterial rRNA selective over humanized ribosomes | E. coli WT GFP vs humanized-ribosome RFP mutants, fluorescence, 24 h; hits give low values; DMSO median 0, no signal -100 | GFP signal change (wild-type ribosome), % (no concentration beside the values) | 1.6% of 350,000 active | AID 720706;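 active = significant combined selectivity score with lowered wild-type GFP, culture density cut under 30%, mutant RFP and density less affected; inactive = any of these conditions unmet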
Numbers without * were called inactive; / = no result given. Hits are enriched below; roughly 4% of the tested compounds scored in any of these assays.

SMILES	FN deposit inh	C2C12 statin	E-selectin induc	SIRT5 block	FGF22 binding	Ecoli rRNA inh
O=S(=O)(c1ccc(Br)cc1)c1nc(-c2ccco2)oc1NCC1CCCO1 (centres undefined)	-8	/	0	-2	43*	/
CC12CC(O)C3C(CCC4=CC(=O)CCC43C)C1CCC2=CCO (centres undefined)	-11	2	1	/	43*	-26
CC(=O)Nc1ccc(S(=O)(=O)N2CCN(c3cnn(C)c(=O)c3Cl)CC2)cc1	-30	-9	/	-4	43*	5
O=[N+]([O-])c1ccccc1/C=N/Nc1nccnc1Cl	0	112*	/	/	/	/
COc1ccc(N(C)C(=O)Cc2c(C(=O)O)[nH]c3ccccc23)c(OC)c1	12	/	/	2	44*	8
CC=Cc1ccc2n(c1=O)C[C@H]1[C@H](CO)[C@@H](C(=O)NCC)[C@@H]2N1CC1CCOCC1 (mixture of isomers)	/	5	0	-22	0	1
COc1ccccc1N1CCN(C(=O)c2ccc(S(=O)(=O)N3CCCCCC3)cc2)CC1	/	127*	/	/	/	/
O=C(NNc1ccccc1)c1ccc(Cl)c(Cl)c1	0	/	1	/	43*	-6
CN(C)C(=O)C[C@@H]1C=C[C@H](NC(=O)C2CC2)[C@@H](CO)O1	-16	-5	0	-1	0	4
CCOC(=O)C1(CCOC)CCN(Cc2cnc(-c3cccc(C)c3)nc2)CC1	-5	9	/	20*	0	-5
O=Cc1cn(CCOc2ccccc2F)c2ccccc12	1	8	/	-5	0	-42*
C[C@@H]1CN([C@@H](C)CO)S(=O)(=O)c2ccc(/C=C/c3ccccc3)cc2O[C@@H]1CN(C)Cc1ccccc1	/	-4	0	19*	0	-1
CSc1ccccc1NC(=O)c1ccccc1N(C)S(C)(=O)=O	0	-1	/	/	/	/
CN1C(=O)c2cc(NC(=O)C3CCCC3)ccc2OC[C@H]2O[C@H](CC(=O)NCC(F)(F)F)CC[C@@H]21	-4	-3	0	-3	0	0
O=C(Nc1ccc(Cl)cc1)N[C@H]1CC[C@H](CCNS(=O)(=O)c2ccccc2F)O[C@@H]1CO	6	-2	0	-5	0	-10
C[C@H]1CCCCO[C@H](CN(C)Cc2ccc(Cl)c(Cl)c2)[C@@H](C)CN([C@@H](C)CO)C(=O)c2cc(NC(=O)CCC(F)(F)F)ccc2O1	/	/	0	15*	0	-3
O=C(C[C@@H]1CC[C@H]2[C@@H](COC[C@@H](O)CN2Cc2cccc(C(F)(F)F)c2)O1)NCCc1ccccc1	-4	25	0	0	0	-3
CCC(=O)Nc1ccc2c(c1)C(=O)N(C)C[C@H](OC)[C@H](C)CN(C(=O)c1ccncc1)[C@@H](C)CO2	6	4	0	-9	0	4
C[C@H](CO)N1C[C@H](C)[C@@H](CN(C)Cc2ccc(Cl)c(Cl)c2)OCCCC[C@H](C)Oc2ccc(N(C)C)cc2C1=O	/	/	1	-2	0	-6
COCC(=O)N1CC[C@@H]2[C@H]1c1cc(C#Cc3cccc(F)c3)ccc1N[C@@H]2CO	11	-8	0	-2	0	-13
O=C(CSCc1c(Cl)cccc1Cl)Nc1cccnc1	-5	-12	2	-4	0	-24*
O=C(C[C@@H]1CC[C@H]2[C@@H](COC[C@@H](O)CN2C(=O)C2CC2)O1)NCc1ccccc1Cl	-4	-3	0	0	0	7
CC(=O)N/N=C(\C)c1ccc2c(c1)OCCO2	2	/	0	0	43*	16
O=C(Nc1cccc(Cl)c1)OC1CCCCc2cccnc21 (centres undefined)	0	/	5	-3	0	-24*
C[C@H]1CCCCO[C@@H](CN(C)C(=O)Nc2cccc3ccccc23)[C@@H](C)CN([C@@H](C)CO)C(=O)c2cc(NS(C)(=O)=O)ccc2O1	/	/	0	4	0	-1
COc1cccc(C(=O)N2[C@H](COCc3ccccc3)C=CS2(=O)=O)c1	1	-5	0	-1	0	-5
C[C@@H]1CN([C@H](C)CO)C(=O)c2cccc(NC(=O)Nc3ccc4c(c3)OCO4)c2O[C@@H]1CN(C)C(=O)Nc1ccc(C(F)(F)F)cc1	/	/	60*	0	0	-6
CC(Sc1nnc2ccccn12)C(N)=O (centres undefined)	-5	-1	0	0	43*	25
